Screening results as filed in PubChem BioAssay.
HIF act: HIF pathway transcriptional activators, primary screen, cell-based, U2OS HRE-luciferase, luminescence | U2OS HRE-luciferase reporter; normalized: DMSO 0%, desferrioxamine 100% | activation, % at 7.5 µM (by protocol) | 0.32% of 300,000 active;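 active = mean activation of at least 10% of the iron chelator positive control signal, with at least half of replicates also reaching 10%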
CR mimetic SO: reduction of superoxide in aged yeast, primary screen, HTS | S. cerevisiae aged cells, superoxide DHE fluorescence; active compounds read low | superoxide response (% of plate mean), % at 10 µM | 0.18% of 330,000 active;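 active = superoxide response under a set limit, about three screen SD below normal, cut at about 65% in these data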;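 also: yeast aged for seven days with compound at 30 °C before DHE staining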
AI-2 QS modul: Vibrio harveyi AI-2 quorum sensing modulators, primary screen, JMH597 strain, luminescence/OD600 ratio; Vibrio harveyi JMH597 AI-2 luminescence/OD600 ratio, 9 h; active compounds read low; strain lacks LuxN and CqsS sensors; 0 = neutral-control median; activity change, % at 7.5 µM; 0.4% of 300,000 active; in the data active = activity change below about -75%, passing the limit was not always enough;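 also: luminescence divided by OD600 gain over 9 h not by final OD600 alone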
T cruzi repl: inhibitors of intracellular T. cruzi growth, primary screen, luminescence, NIH3T3 host cells; inhibition, % (concentration not given with the values); T. cruzi beta-gal in NIH3T3, 90 h; 1.4% of 300,000 active; AID 1885, 2009;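 active = mean inhibition across valid replicates above about 55%, limit read from the data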;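 also: signal also drops with host cell toxicity which is not excluded here; higher percent means less beta-gal luminescence so fewer parasites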
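Assay system: NIH/3T3 host cells with β-galactosidase reporter T. cruzi; input: 5,000 host fibroblasts per well; compound: single 50 nL compound addition per well in DMSO; timing: ≥90 h infection period, 3 h prior cell attachment; measured by: GalScreen β-gal luminescence, detergent lysis, 60 min; evaluation: percent inhibition of parasite-derived β-gal signal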
NRP1-CendR mod: modulators of CendR peptide binding to NRP-1, primary screen, biochemical, fluorescence polarization, uHTS; FAM-RPARPAR peptide binding to NRP-1; Neuropilin-1 (Homo sapiens), O14786; inhibition, % at 25 µM; AID 602438, 2012; 0.85% of 360,000 active;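 active = inhibition or corrected inhibition above about 18%, plus a signal ratio from 0.5 to 1.5, limit read from the data, passing the limit was not always enough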
Target sequence (O14786 whole entry, looked up): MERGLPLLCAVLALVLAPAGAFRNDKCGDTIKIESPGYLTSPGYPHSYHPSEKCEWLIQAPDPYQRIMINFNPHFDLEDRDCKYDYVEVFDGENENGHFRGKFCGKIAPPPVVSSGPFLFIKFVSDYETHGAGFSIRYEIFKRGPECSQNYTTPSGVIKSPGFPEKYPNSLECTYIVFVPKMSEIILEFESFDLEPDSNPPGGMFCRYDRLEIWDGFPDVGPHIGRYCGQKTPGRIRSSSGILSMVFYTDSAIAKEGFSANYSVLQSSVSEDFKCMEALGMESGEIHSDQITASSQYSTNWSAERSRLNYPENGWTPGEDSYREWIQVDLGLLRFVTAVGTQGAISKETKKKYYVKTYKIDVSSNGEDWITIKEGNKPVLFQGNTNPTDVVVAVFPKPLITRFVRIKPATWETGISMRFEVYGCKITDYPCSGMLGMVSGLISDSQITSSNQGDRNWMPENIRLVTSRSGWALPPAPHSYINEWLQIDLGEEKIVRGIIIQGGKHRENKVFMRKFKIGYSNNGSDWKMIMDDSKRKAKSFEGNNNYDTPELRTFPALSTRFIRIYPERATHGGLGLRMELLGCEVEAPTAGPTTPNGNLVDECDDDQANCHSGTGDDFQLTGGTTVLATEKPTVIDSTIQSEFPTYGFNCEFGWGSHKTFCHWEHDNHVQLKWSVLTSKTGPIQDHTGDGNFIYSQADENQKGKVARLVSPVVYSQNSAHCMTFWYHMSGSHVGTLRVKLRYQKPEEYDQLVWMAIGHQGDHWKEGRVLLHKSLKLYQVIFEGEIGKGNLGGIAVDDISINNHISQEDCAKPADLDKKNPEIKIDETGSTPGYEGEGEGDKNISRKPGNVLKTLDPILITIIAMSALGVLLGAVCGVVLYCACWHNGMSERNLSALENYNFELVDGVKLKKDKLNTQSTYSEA
V-ATPase pH: regulators of yeast V-ATPase proton pumping, primary screen, pHLuorin cytosolic pH fluorescence. S. cerevisiae. response, % at 10 µM. 0.37% of 350,000 active. AID 504577, 2011; in the data active = response mostly above about 7.3%, no sharp cut-off; inactive = mostly below about 5.4%; also: actives read high
Each line names hits and unclear results; the compound was inactive in the other large screens. Only some compounds are listed: those with a hit (about 3% of all), similar ones and a draw of the others.

O=C(CCSCc1ccc(Cl)cc1)NCCC1=CCCCC1	none
Cc1ccccc1C(=O)N1CCN(c2ccc(NC(=O)c3ccc([N+](=O)[O-])o3)cc2)CC1	T cruzi repl 58.0 (no result: AI-2 QS modul)
CS(=O)(=O)N1CCc2cc(-c3csc(NC(=O)Cc4cccs4)n3)ccc21	T cruzi repl 60
CN(Cc1nc(-c2cnccn2)no1)CC1CCN(Cc2ccccc2)CC1	none (no result: HIF act)
COc1cccc(OCCNC(=O)Nc2cc(F)c(F)cc2Cl)c1	NRP1-CendR mod 25
COc1ccc(OC)c(NC(=O)C2CCCNC2=O)c1 (stereo unspecified)	none
C/C(CCc1ccc2c(c1)OCO2)=N\N=C(/N)SC1CC(=O)N(c2ccc(Cl)cc2)C1=O (stereo unspecified)	none (no result: HIF act)
CCOc1ccccc1NC(=O)C(CC)Sc1nc2ccncc2[nH]1 (stereo unspecified)	none
O=C(N/N=C/c1ccccc1)c1[nH]ncc1Br	none
CCN(Cc1ccccc1)C(=O)COC(=O)CNC(=O)c1ccc(C)s1	none
OCC1OC(n2cnc3c(/C=C(\O)c4ccccc4)ncnc32)C(O)C1O (stereo unspecified)	NRP1-CendR mod 22 (no result: HIF act, CR mimetic SO, AI-2 QS modul, T cruzi repl)
Cc1cccc(-n2ccc(=O)c(C(=O)Nc3ccc(S(=O)(=O)Nc4onc(C)c4C)cc3)n2)c1	NRP1-CendR mod 36.3
CCCn1nnnc1SCC(=O)Nc1sc(C)c(C)c1C#N	none (no result: NRP1-CendR mod, V-ATPase pH)
CC1CC(=O)Nc2ccccc2N1C(=O)COc1ccc2ccccc2c1 (stereo unspecified)	none (no result: HIF act, AI-2 QS modul, T cruzi repl)
COc1ccc(CNS(=O)(=O)c2ccc(C)cc2)cc1	NRP1-CendR mod 28
Cc1nn(Cc2c(Cl)cccc2Cl)c(C)c1NC(=O)CCCn1nc([N+](=O)[O-])c(Cl)c1C	none
CC(=O)c1ccc(NC(=O)COC(=O)Cn2cnc3ccccc32)cc1	none (no result: HIF act, AI-2 QS modul, T cruzi repl)
Cc1cc(NC(=O)c2ccc([N+](=O)[O-])o2)ccc1NC(=O)c1ccco1	AI-2 QS modul -94 (no result: CR mimetic SO)
CCOC(=O)CNS(=O)(=O)c1cc(-c2nnc(Nc3ccc4c(c3)OCO4)c3ccccc23)ccc1C	none
COc1cc(OC)cc(-c2cc3nc4c(c(N5CCN(c6ncccn6)CC5)n3n2)CCCC4)c1	T cruzi repl 60
CCc1cc2c(N[C@@H](Cc3ccccc3)C(=O)O)ncnc2s1	none
O=C(NCc1ccccc1)c1cccc(NC(=O)c2ccccc2)c1	none (no result: HIF act, CR mimetic SO, AI-2 QS modul, T cruzi repl)
C=CCn1c(C)c(/C=C/c2cc[n+](C)cc2)c2ccccc21	T cruzi repl 74
CCC(Oc1ccccc1)C(=O)Nc1cc(C)on1 (stereo unspecified)	none
O=C(/C=C/c1ccc(-c2ccccc2[N+](=O)[O-])o1)c1ccco1	NRP1-CendR mod 28
Cc1ccc(C)c2[nH]c(=O)c(C(c3nnnn3Cc3ccco3)N3CCc4ccccc4C3)cc12 (stereo unspecified)	none
Cc1ccc(C(=O)CCS(=O)(=O)c2ccc(Cl)cc2)cc1	NRP1-CendR mod 20.3
CC(C)(C)C(C(Oc1ccc(Cl)cc1)n1cncn1)n1nnnc1C(c1cccc(Cl)c1)N1CCCCC1 (stereo unspecified)	T cruzi repl 55 (no result: NRP1-CendR mod, V-ATPase pH)
COc1ccc(C(=O)NCC(=O)OCC(=O)c2ccc3c(c2)NC(=O)CO3)cc1OC	none
CC(C)c1ccc(C(=O)N2CCCC(c3cc(C(=O)Nc4ccccc4Cl)no3)C2)cc1 (stereo unspecified)	none (no result: HIF act, CR mimetic SO, AI-2 QS modul, T cruzi repl, V-ATPase pH)
O=C(N/N=C/c1ccco1)C1CC1c1ccccc1 (stereo unspecified)	AI-2 QS modul -86
COc1cccc(NC(=O)CS(=O)(=O)c2cccc3nsnc23)c1	none
COc1ccc(C(=O)N/N=C/c2ccccc2OC(=O)c2ccccc2)cc1	none
O=c1c2c3c(sc2n(CCN2CCCCC2)c(=O)n1Cc1ccco1)CCCCC3	T cruzi repl 63
COc1ccccc1C(=O)Nn1c(C2CCC2)nc2ccccc2c1=O	T cruzi repl 55.9
